# 5HT1a ag – agonists of human 5-HT1a serotonin receptor | P08908 | CHO 5-HT1a Ga15 NFAT-bla reporter, FRET ratio; 0% basal, 100% maximal reference agonist | activation, % at 10 µM | 65,000 tested, 0.56% active;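 active = activation above the screen-wide mean activation plus 3 SD, cut at about 19% in these data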;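 note: 0% = DMSO wells and 100% = 5-CT at EC100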
# S1P3 ag – S1P3 (human) receptor agonism. Q99500. S1P3 NFAT-BLA reporter cells, FRET ratio; relative to 1 µM S1P, basal subtracted. activation, % at 4.5 µM. 60,000 tested, 0.1% active. AID 373;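 active = activation above the screen-wide mean plus 3 SD, cut at about 4.5% in these data, passing the limit was not always enough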
#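 Assay system: CHO cells stably expressing human S1P3, Gα16 and NFAT-β-lactamase reporter. Timing: overnight plating, 4 h compound 37 °C, 2 h substrate RT. Signal: β-lactamase FRET emission ratio 460/535 nm. Measure: percent activation versus median 1 µM S1P response, basal-subtracted, per plate. Repeats: primary screen single test, confirmation screen in triplicate.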
# S1P1 ag-PAM – S1P1 (human) agonism or agonism potentiation | activation, % at 9.5 µM | AID 449 | 56,000 tested, 0.57% active | P21453 | S1P1 CRE-bla cells, forskolin, beta-lactamase FRET, potentiator mode; S1P1 agonist co-added at EC20, 2 nM; 100% = saturating reference agonist, 0% = basal;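 active = activation above a cutoff set at the mean activation of all tested compounds plus 3 SD, cut at about 54% in these data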;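 note: forskolin at 4 µM as EC80 and the EC20 agonist is SEW2871; 100% = SEW2871 at its EC100 plus forskolin at EC80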
# Target sequence (P21453 whole entry, looked up): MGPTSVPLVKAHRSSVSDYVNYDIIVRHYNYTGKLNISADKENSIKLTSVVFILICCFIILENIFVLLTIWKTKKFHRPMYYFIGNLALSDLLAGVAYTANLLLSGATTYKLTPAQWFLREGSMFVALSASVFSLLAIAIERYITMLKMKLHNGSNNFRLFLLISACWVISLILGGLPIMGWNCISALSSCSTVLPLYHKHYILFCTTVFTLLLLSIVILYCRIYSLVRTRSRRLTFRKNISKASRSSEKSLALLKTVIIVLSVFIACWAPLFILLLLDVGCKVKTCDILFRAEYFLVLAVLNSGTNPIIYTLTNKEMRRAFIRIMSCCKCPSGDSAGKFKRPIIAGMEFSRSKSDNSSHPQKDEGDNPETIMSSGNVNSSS
# 5HT1E ag – agonists of human 5-HT1E serotonin receptor. P28566. CHO 5-HT1E Ga15 NFAT-bla reporter, FRET; 0% DMSO wells, 100% control agonist wells. activation, % at 6 µM. 65,000 tested, 0.69% active;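 active = activation above a set limit, the screen-wide mean activation plus 3 SD, cut at about 8.5% in these data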;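 note: 100% = positive control agonist at 1 µM giving full maximal response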
# Target sequence (P28566 whole entry, looked up): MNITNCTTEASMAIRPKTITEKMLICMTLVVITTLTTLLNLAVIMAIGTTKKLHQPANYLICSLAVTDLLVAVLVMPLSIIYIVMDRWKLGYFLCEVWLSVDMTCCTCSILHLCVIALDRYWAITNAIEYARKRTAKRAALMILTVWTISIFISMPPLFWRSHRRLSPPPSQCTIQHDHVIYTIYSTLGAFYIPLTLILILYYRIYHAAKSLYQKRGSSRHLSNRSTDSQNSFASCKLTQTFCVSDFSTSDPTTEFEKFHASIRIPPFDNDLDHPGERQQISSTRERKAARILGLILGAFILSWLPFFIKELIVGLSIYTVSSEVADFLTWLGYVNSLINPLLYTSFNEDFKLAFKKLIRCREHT
# 5-HT1A blocker – 5-HT1a (human) receptor antagonism; CHO 5-HT1a Ga15 NFAT-bla reporter, antagonist mode; inhibition, % at 10 µM; 62,000 tested, 0.68% active;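 active = inhibition above the mean of all tested compounds plus 3 SD, cut at about 43% in these data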;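 note: receptor stimulated by 5-CT agonist at 100 nM near EC80; beta-lactamase reporter measured by ratiometric fluorescence of a cleavable substrate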
# 5HT1E antag – antagonists of human 5-HT1E serotonin receptor; P28566; inhibition, % at 6 µM; AID 571; CHO 5-HT1E Ga15 NFAT-bla reporter, FRET, antagonist; 65,000 tested, 0.99% active;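 active = inhibition above a set limit, the mean inhibition across every tested compound plus 3 SD, cut at about 29% in these data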;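 note: signal is the 460 over 535 nm emission ratio of beta-lactamase substrate; 0% = agonist plus DMSO wells and 100% = wells without agonist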
# Starred values were filed as active, the others as inactive; . = no result given. Sampled rows, rich in hits. Any-hit rate of the full collection: about 3%.
SMILES,5HT1a ag,S1P3 ag,S1P1 ag-PAM,5HT1E ag,5-HT1A blocker,5HT1E antag
Cc1[nH]c2c(Cl)cccc2c1CCN,-1.5,-0.7,5.2,71.4*,5.9,6.9
Cc1[nH]c2ccccc2c1C1=CCNCC1,0.4,0.5,14.7,90.6*,-15.9,-8.7
CC(C)(C)c1ccc(O)c(CN2CCN(c3ccccc3)CC2)c1,-2.5,-0.3,-38.5,4.2,64.2*,-4.0
CN(C(=O)c1ccco1)C1(c2ccccc2Cl)CCCCC1=O (stereo not drawn),-2.1,.,.,-1.2,22.0,1.9
O=C(O)c1nonc1-c1nonc1C(=O)O,0.8,-0.8,-19.5,-0.7,4.9,-1.9
CCOCCCNC(=O)CN1C2CCC1CC(O)(c1ccc(OC)cc1)C2 (stereo not drawn),-0.9,-0.9,1.8,-0.8,2.8,2.4
CN1CCN(CC(=O)Nc2ccc(Cl)cc2C(=O)c2ccccc2)CC1,1.9,-1.0,-11.1,10.4*,-3.5,-4.4
CC(C)[C@H]1C(=O)N2CCC[C@H]2[C@]2(O)O[C@](NC(=O)[C@@H]3C=C4c5cccc6[nH]cc(c56)C[C@H]4N(C)C3)(C(C)C)C(=O)N12,102.4*,18.0,-37.8,4.0,.,-1.2
CCn1nc(-c2cccs2)nc2c(=O)n(C)c(=O)nc1-2,10.7,-2.1,96.2*,1.3,81.9*,95.9*
Cn1c(O)c(C(=NCCN2CCCCC2)c2ccccc2Cl)c(=O)n(C)c1=O,-0.5,-0.2,-19.3,-0.9,42.9*,-11.2
COc1ccc(Cn2c(N)c(C(=O)NCc3ccco3)c3nc4ccccc4nc32)cc1,-4.4,7.5*,-298.5,0.3,20.9,6.6
Nc1ccc(N2CCN(Cc3ccccc3Cl)CC2)c(Cl)c1,-0.3,-1.4,3.7,-0.8,3.4,-8.5
Nc1c(C(=O)NCc2ccco2)c2nc3ccccc3nc2n1Cc1ccc(F)cc1,15.8,12.4,-63.6,2.4,.,-14.1
Cn1c(O)c(C=NC2C(=O)C3(C)CCC2C3(C)C)c(=O)n(C)c1=O (stereo not drawn),-3.0,-0.2,-5.6,2.2,-32.7,-5.3
CC(C)[C@@]1(NC(=O)[C@@H]2C[C@@H]3c4cccc5[nH]cc(c45)C[C@H]3N(C)C2)O[C@@]2(O)[C@@H]3CCCN3C(=O)[C@H](Cc3ccccc3)N2C1=O,95.9*,0.2,-46.4,1.7,.,-11.6
Cn1ccnc1P(=S)(c1nccn1C)c1nccn1C,1.4,0.2,-1.6,1.0,4.3,-9.4
CN(C)P(=O)(C(Cl)=C(N1CCCCC1)N1CCCCC1)N(C)C,-6.4,-1.1,1.0,0.0,43.0*,0.2
COc1cccc(OC)c1C1=NCC(=O)Nc2c1oc1ccc(Br)cc21,-2.1,-1.1,3.7,-0.6,71.1*,79.7*
CC(C)[C@@]1(NC(=O)[C@@H]2C=C3c4cccc5[nH]cc(c45)C[C@H]3N(C)C2)O[C@@]2(O)[C@@H]3CCCN3C(=O)[C@H](Cc3ccccc3)N2C1=O,112.9*,-1.5,7.3,9.1*,.,7.3
COc1ccccc1N1CCN(Cc2ccccc2Cl)CC1,-1.0,-0.7,-14.8,8.0,20.0,-1.0
CCOC(=O)c1cccc([P+](=O)O)c1,-1.7,-1.2,-0.1,0.9,-12.3,-12.1
CCCCCCn1c(N)c(C(=O)NCCN2CCOCC2)c2nc3ccccc3nc21,10.8,10.0*,-129.7,3.0,-19.1,2.8
COC(=O)CC1=C(C(=O)OC)C2(C(=O)N(C)c3ccccc32)C(C#N)=C(N)O1 (stereo not drawn),-0.9,.,.,0.9,10.0,-7.4
O=C(CN1CCN(CCO)CC1)Nc1ccc(Cl)cc1C(=O)c1ccccc1,-1.0,-1.3,6.2,-0.7,.,7.6
O=C1CN=C(c2ccccc2)c2oc3ccc(Br)cc3c2N1,0.0,-1.1,-30.7,0.4,14.7,10.0
SMILES,5HT1a ag,S1P3 ag,S1P1 ag-PAM,5HT1E ag,5-HT1A blocker,5HT1E antag
Cc1ccc(-c2nc3ccccc3c(=O)n2-n2cccc2)cc1,0.1,-0.1,-23.1,1.1,-4.6,-4.9
CCCCc1nc(N2CCNCC2)c(C#N)c2c1CSC(C)(C)C2,-1.5,-2.6,-19.6,10.2*,.,9.2
COCCCn1c(N)c(C(=O)NCCC(C)C)c2nc3ccccc3nc21,34.0*,10.2*,-112.2,11.9*,-32.2,-20.7
CCCCc1ccc2[nH]cc(CCN)c2c1,68.7*,0.4,4.0,106.3*,-8.2,-3.4
CC(C)CC1C(C#N)=C(N)Oc2c1c(=O)oc1ccccc21 (stereo not drawn),-0.3,-1.2,-3.8,0.7,18.4,-2.4
COc1ccccc1N1CCN(Cc2ccccc2F)CC1,1.2,-0.9,-20.3,17.8*,6.2,-5.5
O=C(Cn1ncc2c3ccccc3n(Cc3cccc(Cl)c3)c2c1=O)N1CCC2(CC1)OCCO2,1.5,-0.2,17.1,0.3,1.4,3.0
CC12CCCCC1=[N+]([O-])CN2O (stereo not drawn),-1.0,-0.5,-7.7,-0.4,-2.2,-18.9
O=c1c2ccccc2nc(-c2ccco2)n1-c1cccnc1,-1.0,-2.2,2.8,0.1,6.5,12.1
COc1cc2nc(CN3CC=C(c4ccccc4)CC3)[nH]c(=O)c2cc1OC,1.1,0.8,22.0,0.4,44.1*,1.0
COC(=O)c1cc(COc2cc(C)cc3oc(=O)c4c(c23)CCC4)c(C)o1,-1.1,0.7,-12.9,0.5,-10.7,-11.7
CCCCC12CNCC(C)(CNC1)C2=O,86.3*,0.2,-11.9,0.3,-12.3,-7.5
O=P(/C(=N/O)N1CCOCC1)(N1CCOCC1)N1CCOCC1,-2.8,-0.1,-17.8,1.0,4.4,-6.3
O=C(CCCN1CCC2(CC1)C(=O)NCN2c1ccccc1)c1ccc(F)cc1,-1.6,-0.5,-37.2,16.0*,.,-30.4
COc1ccccc1N1CCN(Cc2cccc(OC)c2O)CC1,2.5,-1.1,.,12.6*,32.1,5.2
COc1ccccc1N1CCN(Cc2c(F)cccc2F)CC1,-0.8,-1.1,-6.6,1.6,-0.4,11.0
CCOC(=O)c1cc(C)n(CCc2cnc[nH]2)c1C,-1.6,-1.9,-4.2,-0.5,.,-4.5
CN1CC=C(c2c[nH]c3ccccc23)CC1,14.7,-1.7,8.7,105.9*,-1.9,-6.9
COc1cccc(N2CCN(Cc3ccc(Cl)cc3)CC2)c1,-1.2,-1.1,-19.3,8.0,-5.4,0.3
COc1ccc(N=C(C)c2c(O)n(C3CCCCC3)c(=O)[nH]c2=O)c(OC)c1,1.0,0.7,-1.4,-0.2,-5.4,-5.7
COc1ccc(CC2C(=O)N(C)C(=O)N(C)C2=O)c(OC)c1,22.3*,-0.5,-46.1,0.0,-51.5,-4.5
COc1cc2c(cc1OC)-c1c(OC)c(OC)cc3c1C(C2)N(C)CC3 (stereo not drawn),6.3,0.3,-20.7,25.1*,2.6,23.5
c1ccc2c(CN3CCCCCCC3)c[nH]c2c1,1.5,3.6,.,-0.9,34.3,0.0
COc1cccc(N2CCN(Cc3cccc(Cl)c3)CC2)c1,1.9,-1.9,-1.4,0.1,-8.6,33.8*
O=C(c1cc2c(s1)CCCC2)N1CCC2(CC1)OCCO2,-2.2,-0.8,-9.8,0.7,-10.0,-2.5
CCC(=NCCOc1ccc(Cl)cc1)c1c(O)n(C)c(=O)n(C)c1=O,0.2,-6.6,62.2*,-1.5,.,16.1
CCC(=NCCN1CCCCC1)c1c(O)n(C)c(=O)n(C)c1=O,-0.7,-2.1,-3.7,-0.5,.,-6.5

# Assay outcomes deposited in PubChem BioAssay by The Scripps Research Institute Molecular Screening Center.
